# Reference: ChEMBL document CHEMBL1128202, “Identification of a series of 3-(benzyloxy)-1-azabicyclo[2.2.2]octane human NK1 antagonists” (J Med Chem, 1995)
# Test system: Cavia porcellus
# Experiment: Inhibition of SP-induced extravasation in the skin of guinea pig after […] administration of a dose of 10 (ug/kg)
# Format: functional
# Method in brief: (§1)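 Guinea pigs given test compound (po or ip); dorsal skin shaved and Evans blue (0.5 mL, 2.5 g/100 mL saline) injected iv. 10 min later, SP (0.5 pmol in 0.1% HSA saline) injected intradermally; 1 h exposure, then CO2 euthanasia. 6-mm punch biopsies of injection sites; dye extracted overnight in formamide at 45 °C. Read-out: % inhibition of Evans blue leakage.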
row,Structure (SMILES),Inhibition [%]
1,Cc1cc(C)cc(COC2C3CCN(CC3)C2C(c2ccccc2)c2ccccc2)c1 (stereo in doubt; 73),89

# Test system: Cavia porcellus
# Experiment: Inhibition of SP-induced extravasation in the skin of guinea pig after intraperitoneal administration of a dose of 30 (ug/kg)
# Format: functional
# Method in brief: as §1
row,Structure (SMILES),Inhibition [%]
1,FC(F)(F)c1cc(CO[C@H]2C3CCN(CC3)[C@H]2C(c2ccccc2)c2ccccc2)cc(C(F)(F)F)c1 [L-709210],100

# Target: Substance-P receptor (Homo sapiens, UniProt P25103)
# Sequence (P25103 whole entry): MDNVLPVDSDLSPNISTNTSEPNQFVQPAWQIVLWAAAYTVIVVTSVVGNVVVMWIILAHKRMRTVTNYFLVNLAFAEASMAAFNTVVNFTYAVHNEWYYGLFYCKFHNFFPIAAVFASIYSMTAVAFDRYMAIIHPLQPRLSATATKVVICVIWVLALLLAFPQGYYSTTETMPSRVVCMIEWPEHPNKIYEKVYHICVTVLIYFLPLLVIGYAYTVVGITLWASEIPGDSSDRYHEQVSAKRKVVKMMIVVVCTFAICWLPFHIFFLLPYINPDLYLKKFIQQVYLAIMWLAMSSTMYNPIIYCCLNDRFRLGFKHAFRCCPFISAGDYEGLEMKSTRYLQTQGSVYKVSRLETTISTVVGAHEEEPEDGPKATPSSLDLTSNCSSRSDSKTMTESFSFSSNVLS
# Experiment: Inhibition of binding of [125I]SP to the CHO cell line expressing human Tachykinin receptor 1
# Format: cell-based
row,Structure (SMILES),IC50 [nM]
1,Cc1cc(C)cc(COC2C3CCN(CC3)C2C(Cc2ccccc2)c2ccccc2)c1 (stereo in doubt; 85),3.2
2,c1ccc(COC2C3CCN(CC3)C2C(c2ccccc2)c2ccccc2)cc1 (stereo not given),110
3,FC(F)(F)c1cc(COC2C3CCN(CC3)C2C(Cc2ccccc2)c2ccccc2)cc(C(F)(F)F)c1 (stereo in doubt; 88),425
4,FC(F)(F)c1cc(COC2C3CCN(CC3)C2C(c2ccccc2)c2ccccc2)cc(C(F)(F)F)c1 (stereo in doubt; 70),2.7
5,Cc1ccc(C)c(COC2C3CCN(CC3)C2C(c2ccccc2)c2ccccc2)c1 (stereo not given),36
6,FC(F)(F)c1cc(COC2C3CCN(CC3)C2C(c2ccccc2)c2ccccc2)cc(C(F)(F)F)c1 (stereo in doubt; 69),1.6
7,FC(F)(F)c1cc(COC2C3CCN(CC3)C2C(c2ccccc2)C2CCCCC2)cc(C(F)(F)F)c1 (stereo not given),7.5
8,Fc1cc(F)cc(COC2C3CCN(CC3)C2C(c2ccccc2)c2ccccc2)c1 (stereo not given),33
9,Cc1ccccc1COC1C2CCN(CC2)C1C(c1ccccc1)c1ccccc1 (stereo not given),150
10,Clc1cc(Cl)cc(COC2C3CCN(CC3)C2C(c2ccccc2)c2ccccc2)c1 (stereo in doubt; 67),3.5
11,N#Cc1cccc(COC2C3CCN(CC3)C2C(c2ccccc2)c2ccccc2)c1 (stereo not given),127
12,c1ccc(Oc2cccc(COC3C4CCN(CC4)C3C(c3ccccc3)c3ccccc3)c2)cc1 (stereo not given),62
13,FC(F)(F)c1cc(CO[C@H]2C3CCN(CC3)[C@@H]2C(c2ccccc2)c2ccccc2)cc(C(F)(F)F)c1,0.2
14,COc1cc(C)cc(COC2C3CCN(CC3)C2C(c2ccccc2)c2ccccc2)c1 (stereo in doubt; 78),1.5
15,FC(F)(F)c1cc(CO[C@H]2C3CCN(CC3)[C@H]2C(c2ccccc2)c2ccccc2)cc(C(F)(F)F)c1 [L-709210],0.2
16,Cc1cccc(COC2C3CCN(CC3)C2C(c2ccccc2)c2ccccc2)c1 (stereo not given),20
17,N#Cc1ccccc1COC1C2CCN(CC2)C1C(c1ccccc1)c1ccccc1 (stereo not given),86
18,Cc1ccc(COC2C3CCN(CC3)C2C(c2ccccc2)c2ccccc2)cc1 (stereo not given),246
19,FC(F)(F)c1cc(CO[C@@H]2C3CCN(CC3)[C@@H]2C(c2ccccc2)c2ccccc2)cc(C(F)(F)F)c1,300
20,FC(F)(F)c1ccc(COC2C3CCN(CC3)C2C(c2ccccc2)c2ccccc2)cc1 (stereo not given),370
21,FC(F)(F)c1cc(CO[C@@H]2C3CCN(CC3)[C@H]2C(c2ccccc2)c2ccccc2)cc(C(F)(F)F)c1,125
22,COc1cc(COC2C3CCN(CC3)C2C(c2ccccc2)c2ccccc2)cc(OC)c1 (stereo in doubt; 75),9.3
23,Clc1cc(Cl)cc(COC2C3CCN(CC3)C2C(c2ccccc2)c2ccccc2)c1 (stereo in doubt; 68),9
24,Fc1ccc(F)c(COC2C3CCN(CC3)C2C(c2ccccc2)c2ccccc2)c1 (stereo not given),106
25,Clc1ccccc1COC1C2CCN(CC2)C1C(c1ccccc1)c1ccccc1 (stereo not given),80

row,Structure (SMILES),IC50 [nM]
1,FC(F)(F)c1cc(COC2C3CCN(CC3)C2Cc2ccccc2)cc(C(F)(F)F)c1 (stereo not given),103
2,Cc1cc(C)cc(COC2C3CCN(CC3)C2C(c2ccccc2)c2ccccc2)c1 (stereo in doubt; 73),0.26
3,Clc1ccc(COC2C3CCN(CC3)C2C(c2ccccc2)c2ccccc2)cc1 (stereo not given),417
4,Cc1cc(C)cc(COC2C3CCN(CC3)C2Cc2ccccc2)c1 (stereo not given),107
5,Cc1cc(COC2C3CCN(CC3)C2C(c2ccccc2)c2ccccc2)cc([Si](C)(C)C)c1 (stereo not given),0.9
6,FC(F)(F)c1cc(COC2C3CCN(CC3)C2C(Cc2ccccc2)c2ccccc2)cc(C(F)(F)F)c1 (stereo in doubt; 89),10
7,Cc1cc(C)cc(COC2C3CCN(CC3)C2C(Cc2ccccc2)c2ccccc2)c1 (stereo in doubt; 86),23
8,Cc1cc(C)cc(COC2C3CCN(CC3)C2C(Cc2ccccc2)c2ccccc2)c1 (stereo in doubt; 90),353
9,N#Cc1ccc(COC2C3CCN(CC3)C2C(c2ccccc2)c2ccccc2)cc1 (stereo not given),950
10,Fc1ccccc1COC1C2CCN(CC2)C1C(c1ccccc1)c1ccccc1 (stereo not given),93
11,FC(F)(F)c1cc(COC2C3CCN(CC3)C2C(Cc2ccccc2)c2ccccc2)cc(C(F)(F)F)c1 (stereo in doubt; 87),3.9
12,FC(F)(F)c1ccccc1COC1C2CCN(CC2)C1C(c1ccccc1)c1ccccc1 (stereo not given),67
13,COc1cc(C)cc(COC2C3CCN(CC3)C2C(c2ccccc2)c2ccccc2)c1 (stereo in doubt; 77),1.9
14,Fc1cccc(COC2C3CCN(CC3)C2C(c2ccccc2)c2ccccc2)c1 (stereo not given),37
15,FC(F)(F)c1cccc(COC2C3CCN(CC3)C2C(c2ccccc2)c2ccccc2)c1 (stereo not given),300
16,Cc1cc(C)cc(COC2C3CCN(CC3)C2C(c2ccccc2)c2ccccc2)c1 (stereo in doubt; 72),0.9
17,COc1cccc(COC2C3CCN(CC3)C2C(c2ccccc2)c2ccccc2)c1 (stereo not given),56
18,c1ccc(CN[C@H]2C3CCN(CC3)[C@H]2C(c2ccccc2)c2ccccc2)cc1,0.085
19,COc1cc(COC2C3CCN(CC3)C2C(c2ccccc2)c2ccccc2)cc(OC)c1 (stereo in doubt; 76),8.3
20,Fc1ccc(COC2C3CCN(CC3)C2C(c2ccccc2)c2ccccc2)cc1 (stereo not given),252
21,O=[N+]([O-])c1cccc(COC2C3CCN(CC3)C2C(c2ccccc2)c2ccccc2)c1 (stereo not given),197
22,Clc1cccc(COC2C3CCN(CC3)C2C(c2ccccc2)c2ccccc2)c1 (stereo not given),62
23,Cc1cc(I)cc(COC2C3CCN(CC3)C2C(c2ccccc2)c2ccccc2)c1 (stereo not given),0.32
24,Brc1ccccc1COC1C2CCN(CC2)C1C(c1ccccc1)c1ccccc1 (stereo not given),37
25,Cc1ccc(COC2C3CCN(CC3)C2C(c2ccccc2)c2ccccc2)cc1C (stereo not given),172

# Test system: Cavia porcellus
# Experiment: Inhibition of SP-induced extravasation in the skin of guinea pig after intraperitoneal administration of a dose of 3 (ug/kg)
# Format: functional
# Method in brief: as §1
row,Structure (SMILES),Inhibition [%]
1,FC(F)(F)c1cc(CO[C@H]2C3CCN(CC3)[C@H]2C(c2ccccc2)c2ccccc2)cc(C(F)(F)F)c1 [L-709210],59

# Test system: Cavia porcellus
# Experiment: Inhibition of SP-induced extravasation in the skin of guinea pig after oral administration of a dose of 10 (ug/kg)
# Format: functional
# Method in brief: as §1
row,Structure (SMILES),Inhibition [%]
1,FC(F)(F)c1cc(CO[C@H]2C3CCN(CC3)[C@@H]2C(c2ccccc2)c2ccccc2)cc(C(F)(F)F)c1,70
2,FC(F)(F)c1cc(CO[C@H]2C3CCN(CC3)[C@H]2C(c2ccccc2)c2ccccc2)cc(C(F)(F)F)c1 [L-709210],76
3,FC(F)(F)c1cc(CO[C@@H]2C3CCN(CC3)[C@@H]2C(c2ccccc2)c2ccccc2)cc(C(F)(F)F)c1,-17
4,Cc1cc(C)cc(COC2C3CCN(CC3)C2C(c2ccccc2)c2ccccc2)c1 (stereo in doubt; 73),40
5,Cc1cc(C)cc(COC2C3CCN(CC3)C2C(c2ccccc2)c2ccccc2)c1 (stereo in doubt; 72),45

# Test system: Cavia porcellus
# Experiment: Inhibition of SP-induced extravasation in the skin of guinea pig after intraperitoneal administration of a dose of 1 (ug/kg)
# Format: functional
# Method in brief: as §1
row,Structure (SMILES),Inhibition [%]
1,FC(F)(F)c1cc(CO[C@H]2C3CCN(CC3)[C@H]2C(c2ccccc2)c2ccccc2)cc(C(F)(F)F)c1 [L-709210],6

# Test system: Cavia porcellus
# Experiment: Inhibition of SP-induced extravasation in the skin of guinea pig after intraperitoneal administration of a dose of 10 (ug/kg)
# Format: functional
# Method in brief: as §1
row,Structure (SMILES),Inhibition [%]
1,FC(F)(F)c1cc(CO[C@H]2C3CCN(CC3)[C@H]2C(c2ccccc2)c2ccccc2)cc(C(F)(F)F)c1 [L-709210],92
